aDG glyco act = alpha-DG glycosylation activation; Pro5-aDG cells, alpha-DG glycosylation AlphaScreen (IIH6); 0% Pro5, 100% B10-LARGE cell signal; activation, % at 10 µM; actives 0.22% (n = 360,000); AID 624168;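 active means activation of at least 8% versus controls, or a plate z-score of at least 8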;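 further: Pro5 are CHO cells carrying HIG-tagged alpha-DG that lacks glycosylation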
MPTP block = inhibitors of mitochondrial permeability transition pore; isolated mouse mitochondria, Ca2+ swelling absorbance, 30 min; inhibition, % at 10 µM; actives 1.4% (n = 360,000); AID 602449;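 active means inhibition of 50% or more, scaled per plate between neutral and stimulator controls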;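 further: 0% = DMSO wells given calcium and 100% = 1 mM EGTA wells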
ADAM17 inh = inhibitors of human ADAM17 | AID 720648 | P78536 | recombinant ADAM17, EDANS/DABCYL FRET peptide cleavage | actives 0.83% (n = 370,000) | inhibition, % at 6.95 µM;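 active means inhibition above the mean of compounds lying between control limits plus 3 SD, set per campaign, cut at about 8.5% in these data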;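 further: 0% = DMSO-only wells as the low control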
Target sequence (P78536 215-824 limits assumed): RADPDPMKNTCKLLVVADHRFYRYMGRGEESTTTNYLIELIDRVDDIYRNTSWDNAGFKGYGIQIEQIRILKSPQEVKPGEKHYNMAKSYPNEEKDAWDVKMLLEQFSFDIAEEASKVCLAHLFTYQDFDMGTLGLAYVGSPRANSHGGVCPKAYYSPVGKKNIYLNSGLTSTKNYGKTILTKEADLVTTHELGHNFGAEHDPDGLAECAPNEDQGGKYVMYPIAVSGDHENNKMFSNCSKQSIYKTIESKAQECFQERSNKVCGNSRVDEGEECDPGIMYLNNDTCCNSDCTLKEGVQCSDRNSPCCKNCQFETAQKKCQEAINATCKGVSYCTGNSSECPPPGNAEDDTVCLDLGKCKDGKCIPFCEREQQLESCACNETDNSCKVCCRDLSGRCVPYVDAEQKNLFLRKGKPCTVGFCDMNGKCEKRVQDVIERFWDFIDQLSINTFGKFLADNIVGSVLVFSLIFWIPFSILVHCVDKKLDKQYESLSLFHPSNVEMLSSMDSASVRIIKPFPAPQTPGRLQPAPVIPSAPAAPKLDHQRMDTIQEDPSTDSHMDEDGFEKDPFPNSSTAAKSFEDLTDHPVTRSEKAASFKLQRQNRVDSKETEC
V-ATPase pH = alters yeast V-ATPase proton transport; actives 0.37% (n = 350,000); AID 504577; response, % at 10 µM; S. cerevisiae, pHLuorin cytosolic pH fluorescence; in the data active means response mostly above about 7.3%, no sharp cut-off; inactive means mostly below about 5.4%; further: actives read high
Lipid droplet = hepatic lipid droplet formation modulation; AML12 mouse hepatocytes, oleate lipid droplets, BODIPY imaging; inhibition, % at 6.5 µM; actives 0.4% (n = 240,000); AID 1656;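 active means lipid droplet intensity inhibited by at least 50%, with more than 500 cells counted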
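Assay system: AML12 mouse liver cells | Compound: 6.5 µM single-point dosing | Schedule: Overnight exposure | Technique: Fluorescence imaging, 20x objective, two fields per well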
ADAM10 inh = inhibits human ADAM10 | recombinant ADAM10, EDANS/DABCYL FRET peptide cleavage, 3 h | actives 0.62% (n = 370,000) | inhibition, % at 7 µM;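 active means inhibition above a per-campaign cutoff equal to the mean of compounds falling between control-based bounds plus 3 SD, cut at about 20% in these data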;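 further: 0% = DMSO wells while the 100% control is not disclosed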
MPTP counter = membrane potential counter-screen of mitochondrial pore inhibitors; isolated mitochondria, Rhodamine 123 fluorescence; shares compounds with MPTP block; actives 78% (n = 5,000); inhibition, % at 10 µM; in the data active means inhibition above about 22%;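 further: 0% = DMSO vehicle and 100% = positive control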
MPTP abs DR = dose response confirmation of mitochondrial permeability transition pore inhibitors; shares compounds with MPTP block; isolated mitochondria swelling, absorbance; IC50, µM; actives 58% (n = 780); AID 651561; in the data active means IC50 below about 20 µM
MPTP cs DR = counter-screen for mitochondrial permeability transition pore inhibitors, dose response. shares compounds with MPTP block. isolated mitochondria counterscreen, fluorescence read-out. IC50, µM. actives 49% (n = 780). AID 651564; in the data active means IC50 below about 80 µM
* hit, by the source's call; i = inactive; . = no result shown. Hits are enriched below; roughly 3.1% of the tested compounds scored in any of these assays.

SMILES	aDG glyco act	MPTP block	ADAM17 inh	V-ATPase pH	Lipid droplet	ADAM10 inh	MPTP counter	others
CC(CN1CCOCC1)OC(=O)CCc1ccccc1 (stereo unspecified)	-0.6	-0.4	-5.6	3.3	7.1	-12.2	.
CCOC(=O)C1=C(O)c2ccccc2C(=O)/C1=C\c1ccc(CC)cc1	1.4	67.3*	.	-0.9	-4.0	.	76.8*
COc1cc(/C=N/Nc2snc(SC)c2C#N)cc(OC)c1OC	0.4	72.8*	-3.4	0.8	.	-0.1	75.4*
COc1ccc(CCN(C)C(=O)Cc2ccc(-c3ccccc3)cc2)cc1OC	0.9	64.4*	1.2	-5.8	6.8	1.4	72.4*
COc1cc(/C=C(\C#N)c2nc3ccccc3[nH]2)ccc1Oc1ccc([N+](=O)[O-])cn1	-0.2	78.2*	-13.6	1.8	.	-35.2	55.0*
Cc1cc(OC(C)C)nc(NCc2ccccc2)n1	0.1	-3.2	-1.8	-0.1	.	1.5	.
CCCCN1/C(=C/c2ccc3ccccc3[n+]2CC)Sc2ccccc21	8.4*	94.3*	.	-6.0	-93.4	.	104.4*
CC(C)(C)c1ccc(C2CC2C(=O)N/N=C\c2ccc[nH]2)cc1 (stereo unspecified)	9.1*	105.0*	-2.4	2.1	1.4	0.6	97.6*
COC[C@H]1CCCN1c1cccc2c1S(=O)(=O)N1CC[C@H](C1)O2	.	.	0.4	.	.	0.1	.
COc1ccccc1NC(=O)c1[nH]c(C)c(C(C)=O)c1C	0.3	-1.7	-1.9	-0.8	.	2.4	.
Cc1nc2ccc(NC(=O)c3cc(F)cc(F)c3)cc2c(=O)[nH]1	.	.	-9.3	.	.	-43.0	.
COC(=O)CC(=O)O[C@H]1C=C[C@@H](NC(=O)OC(C)(C)C)C1	0.0	0.3	-3.4	3.2	.	-3.7	.
COc1cc(C[C@@H]2C(=O)OC[C@H]2Cc2ccc(OC)c(OC)c2)ccc1O	4.8	92.5*	3.1	2.2	.	1.0	80.4*
O=C1c2ccccc2C2=Nc3ccccc3SC(c3ccc(Cl)cc3)C12 (stereo unspecified)	-0.3	89.2*	-0.8	-3.8	48.8	3.8	55.5*
COCCN=C1OC(=O)N2C(=O)C3=C4[C@@H](C[C@H]5C(=O)N(c6ccccc6)C(=O)[C@H]5[C@H]4[C@@]12Cc1ccccc1)[C@H]1C(=O)N(c2ccccc2)C(=O)[C@H]1[C@H]3C	-0.2	2.9	2.9	-4.7	-18.4	-2.4	.
O=C(c1ccc(S(=O)(=O)Cc2ccccc2F)c([N+](=O)[O-])c1)N1CCCCCC1	0.4	0.9	0.6	-0.6	-2.6	13.6	.
C=CC(C)(C)c1c2occc2c(O)c2ccc(=O)oc12	-0.2	73.7*	-0.3	-1.3	.	-5.0	83.9*
O=C(Cc1csc(NC(=O)Nc2ccc(Cl)cc2)n1)NCc1ccccn1	0.3	18.2	-1.3	0.1	.	-1.5	.
CC(C)Sc1cc(N2CCOCC2)nc(-c2ccccc2)n1	0.3	50.0*	0.7	2.8	1.0	-6.5	-8.6	MPTP abs DR=>100;MPTP cs DR=77*
CC(NC(=O)c1cc(COc2ccc3ncccc3c2)on1)c1ccc(F)cc1 (stereo unspecified)	1.6	94.0*	5.7	-1.5	7.7	7.6	85.8*
COc1cc(OC)c2c(O)c3c(=O)cc(C)oc3c(-c3c(OC)cc4cc5c(c(O)c4c3O)C(=O)CC(C)(O)O5)c2c1 (stereo unspecified)	.	.	5.5	.	.	15.9	.
O=C1CCCC2=C1C(c1ccc(Cl)cc1)C1C(=O)c3ccccc3C1=N2 (stereo unspecified)	0.1	54.7*	-1.6	0.0	.	-9.3	36.3*
O=C(NCc1ccccc1)c1ccc(CO)cc1	.	.	-7.0	.	.	-2.8	.
CN(C)CCCNC1=CC(=O)OC12CCCCC2	-0.2	-5.1	-0.2	2.2	-18.0	1.7	.
CCc1ccc(/C=C/C(=O)c2ccc(N3CCOCC3)cc2)cc1	0.9	68.5*	5.2	1.7	-12.7	13.5	14.4	MPTP abs DR=i;MPTP cs DR=18.9*
SMILES	aDG glyco act	MPTP block	ADAM17 inh	V-ATPase pH	Lipid droplet	ADAM10 inh	MPTP counter	others
COC(=O)[C@@H]1[C@H](O[Si](C)(C)C(C)(C)C)[C@H]2O[C@H]2C[C@H]1S(=O)(=O)c1ccccc1	.	.	-1.6	.	.	-1.5	.
O=[N+]([O-])c1cc(NS(=O)(=O)c2ccc(Cl)nc2)ccc1Cl	0.2	84.7*	1.0	6.0	.	4.3	96.9*
O=[N+]([O-])c1ccc(Oc2ccc(S(=O)(=O)Nc3ccccc3)cc2)cc1	1.7	69.1*	.	0.5	4.3	.	85.1*
Cc1ccc(OCc2nc3c4c(ncn3n2)-c2ccccc2CC42CCCC2)cc1	0.0	56.6*	-2.9	0.6	-49.1	0.3	-8.5	MPTP abs DR=8.4*;MPTP cs DR=>80
O=C(Nc1cccc(Cl)c1)O/N=C\c1ccncc1	0.3	82.4*	4.9	2.3	.	8.8	93.2*
Cc1ccc(C(=O)N/N=C(/CC(=O)c2cccs2)C(F)(F)F)cc1	0.2	55.2*	5.7	0.4	-5.5	8.5	82.0*
CN1CCCN(C(=O)CSc2nnc(-c3cccnc3)n2C2CCCCC2)CC1	.	.	-4.1	.	.	-6.8	.
O=C(NCCC1=CCCCC1)Nc1ccc2nsnc2c1	1.8	85.2*	-105.5	0.2	-12.1	-303.2	84.9*
Cc1ccc(NC(=O)Nc2nc3ccc(S(C)(=O)=O)cc3s2)cc1	1.0	64.8*	-9.2	0.1	.	-2.6	70.3*
O=[N+]([O-])c1ccc(O)c(C(C#Cc2ccccc2)N2CCOCC2)c1 (stereo unspecified)	-0.1	68.2*	-4.6	-2.2	-0.4	0.6	86.6*
COc1ccc(CN2C3=N[C@H](c4ccccc4)CC(=O)N3/C(=C\c3ccccc3)C2c2ccco2)c(OC)c1 (stereo partly specified)	.	.	3.5	.	.	5.9	.
O=C(NCC1CCCO1)Nc1cc(Cl)cc(Cl)c1 (stereo unspecified)	0.8	81.9*	-2.1	1.3	-4.9	1.3	88.1*
N#Cc1ccc(/C=C2\CC3(OC(=O)c4cccc(F)c4)CCCN2C3)cc1 (stereo unspecified)	.	.	-0.1	.	.	0.8	.
Cc1ccc(NC(=O)C2=CC(c3ccc(C)cc3)=NS(=O)(=O)N2C)cc1	-0.3	8.9	0.1	11.2	-3.8	9.1	.
COc1ccccc1CNc1nc(NCC2CC2)nc2ccsc12	0.5	79.7*	-2.8	.	.	-8.7	91.7*
O=C(Nc1ccc(OC(F)(F)F)cc1)N1CCN(c2ccnc3cc(Cl)ccc23)CC1	1.6	96.4*	6.9	-0.3	2.2	2.7	81.0*
O=C1CCCCC1C(Nc1ccc(Br)cc1)c1ccccc1 (stereo unspecified)	0.2	0.7	4.0	1.2	-2.8	12.8	.
O=C(NCc1ccc(F)cc1)c1noc2c1CCCC2	0.2	-1.4	.	0.2	.	.	.
CCOc1ccc(S(=O)(=O)NCCC(=O)NCCc2ccc(OCC)c(OCC)c2)cc1	-0.1	1.2	-1.4	-0.2	.	1.4	.

From PubChem BioAssay
